# Assay results gathered from unrelated publications.
# Lines come from different studies, so protocols differ.
# Cell line: HCT-116
# Observed: cell growth or viability
Compound,technique,time,IC50
CC(=O)O[C@@H]1[C@@H](OC(C)=O)[C@H](OC(C)=O)CO[C@H]1n1cc(Cn2c(C(C)=O)nc3ccccc32)nn1,LDH,48 h,7.74 µM
c1ccc(Cn2nc(-c3ncc(-c4ccccc4)s3)c3ccccc32)cc1,,48 h,50.6 µM
O=[N+]([O-])c1cc(Br)c(O)c(C=NNc2ccc(Br)cc2)c1,MTT,24 h,15.3 µM
CC(C)c1cccc(C(C)C)c1N=C1C(=O)N(Cc2ccccc2)c2ccccc21,MTT,48 h,11.7 µM
O=C1CS/C(=N\c2ccccc2Cl)N1c1nnc(-c2ccc(C(F)(F)F)cc2/N=C2\SCC(=O)N2c2ccccc2Cl)s1,MTT,,57.9 µM
CC(=O)OC[C@H]1O[C@@H](n2cc(Cn3c(C(C)=O)nc4ccccc43)nn2)[C@H](OC(C)=O)[C@@H](OC(C)=O)[C@H]1OC(C)=O,LDH,48 h,6.49 µM
CC(C)c1cccc(C(C)C)c1N=C1C(=O)N(Cc2cccc(Cl)c2)c2ccccc21,MTT,48 h,22.4 µM
Clc1ccc(Cn2nc(-c3ncc(-c4ccccc4)s3)c3ccccc32)c(Cl)c1,,48 h,404 µM
CC(C)CNC(=S)N/N=C/c1cccc2cc3ccccc3nc12,MTT,48 h,> 50 µM
O=C1/C(=C/c2ccc3ccccc3c2O)NC(=S)N1c1ccccc1,MTT,,7.25 µg/mL
Cc1cc(NS(=O)(=O)c2ccc(NC(=O)/C(C#N)=C/c3ccncc3)cc2)no1,MTT,48 h,187 µM
O=C1CS/C(=N\c2cc(C(F)(F)F)ccc2-c2nnc(N3C(=O)CS/C3=N\c3ccc(-c4ccccc4)cc3)s2)N1c1ccc(-c2ccccc2)cc1,MTT,,92.3 µM
FC(F)(F)c1ccc(-c2cc(CNc3cccc4cccnc34)on2)cc1,MTS,72 h,> 100 µM
COc1cccc2c1C(=O)c1c(O)c3c(c(O)c1C2=O)C[C@@](O)(C(=O)CO)C[C@@H]3O[C@H]1C[C@H](N)[C@H](O)[C@H](C)O1,MTT,72 h,0.2 µM
O=C1CSC(=Nc2cc([N+](=O)[O-])ccc2[N+](=O)[O-])N1c1nnc(-c2ccc(C(F)(F)F)cc2N=C2SCC(=O)N2c2cc([N+](=O)[O-])ccc2[N+](=O)[O-])s1,MTT,,80.9 µM
CN1CCC(NC2CCc3[nH]c4c(C(N)=O)ccc(-c5ccccc5Cl)c4c3C2)CC1 (centres unmarked),,96 h,0.00023 µM
O=[N+]([O-])c1cc(I)c(O)c(C=NNc2ccc(Br)cc2)c1,MTT,24 h,15.3 µM
CC(C)c1ccc(/C=C2\N=C(SCc3ccccc3)N(c3ccccc3)C2=O)cc1,MTT,,72.9 µg/mL
Cc1ccc(CN2C(=O)C(=Nc3cccc(Cl)c3)c3ccccc32)cc1,MTT,48 h,1.05 µM
O=[N+]([O-])c1cc(I)c(O)c(C=NNc2ccc(Cl)cc2)c1,MTT,24 h,13.9 µM
CC(C)c1cccc(C(C)C)c1N=C1C(=O)N(Cc2ccc(Br)cc2)c2ccccc21,MTT,48 h,37.4 µM
O=C(C=Cc1cccs1)c1ccc(OCCOc2ccc(C(=O)C=Cc3cccs3)cc2)cc1,MTT,48 h,18.1 µM
c1ccc2c(c1)ncn2Cn1cncn1,MTT,24 h,102 µM
COc1ccc2c(-c3nc(-c4ccccc4)no3)nn(Cc3ccncc3)c2c1,,48 h,10.8 µM
N/C(=N\O)c1ccc(-c2cc(CNc3cccc4cccnc34)on2)cc1,MTS,72 h,> 100 µM
O=[N+]([O-])c1ccc(O)c(C=NNc2ccc(Br)cc2)c1,MTT,24 h,7.23 µM
CONC(=O)c1cccc2c1cc(C)n2-c1nc2c(c(NCc3ccccc3)n1)CCCN2,ATP luminescence,72 h,0.7 µM
O=C(CCc1ccc(Cl)cc1)N1C(=O)C(=Nc2ccc(Cl)cc2Br)c2ccccc21,MTT,48 h,23.2 µM
FC(F)(F)c1cc(OCc2cc(-c3ccccc3)no2)c2ccccc2n1,MTS,72 h,> 100 µM
O=C1/C(=C/c2ccc([N+](=O)[O-])cc2[N+](=O)[O-])NC(=S)N1c1ccccc1,MTT,,98.5 µg/mL
O=C(C=Cc1cccs1)c1ccc(OCCCCOc2ccc(C(=O)C=Cc3cccs3)cc2)cc1,MTT,48 h,356 µM
Cc1ccc(NC(=O)Cn2cc(COc3ncnc4[nH]cnc34)nn2)c(C)c1,MTT,,> 100 µM
O=C(O)c1nn(Cc2ccc(Cl)cc2Cl)c2ccccc12,,48 h,247 µM
Cc1c2c(nn1C)CSCc1cc(n(C)n1)CSc1cc(c3ccccc3c1)OCCCc1c(C(=O)O)n(C)c3c-2c(Cl)ccc13,CCK-8,,25 µM
Cc1cc2c(C(N)=O)cccc2n1-c1nc(NCc2ccccc2)c2c(n1)NC(C)CC2 (centres unmarked),ATP luminescence,72 h,0.9 µM
O=C1Nc2ccccc2C1=Nc1cccc(Cl)c1,MTT,48 h,> 100 µM
CC(=O)O[C@@H]1[C@@H](OC(C)=O)[C@H](OC(C)=O)CO[C@H]1n1cc(Cn2c(C(=O)/C=C/c3ccc(F)cc3)nc3ccccc32)nn1,LDH,48 h,9.97 µM
O=C1CS/C(=N\c2cc(C(F)(F)F)ccc2-c2nnc(N3C(=O)CS/C3=N\c3cc(O)cc(Br)c3)s2)N1c1cc(O)cc(Br)c1,MTT,,78.1 µM
CCOC(=O)c1cc(C)n(Cn2cnc3ccccc32)n1,MTT,24 h,47.9 µM
O=c1[nH]cc(F)c(=O)[nH]1,MTT,48 h,17 µM
c1ccc(-c2noc(-c3nn(Cc4ccc5ccccc5c4)c4ccccc34)n2)cc1,,48 h,173 µM
CC1(P2(=O)CCCCC2)CCCCC1,MTT,72 h,69.3 µM
OCn1ccnc1,MTT,24 h,10.7 µM
CNC(=S)N/N=C/c1cccc2cc3ccccc3nc12,MTT,48 h,21.8 µM
COc1cc(N=C2C(=O)Nc3ccccc32)cc(OC)c1,MTT,48 h,24.4 µM
O=C(CSc1nc2ccccc2s1)N/N=C/c1ccc(OCC(=O)Nc2cccc(Br)c2)cc1,MTS,72 h,> 100 µM
Cc1cc2c(C(N)=O)cccc2n1-c1nc2c(c(NCc3cccc(O)c3)n1)CCCN2,ATP luminescence,72 h,0.7 µM
N#Cc1ccc(-c2cc(COc3cc(=O)oc4ccccc34)on2)cc1,MTS,72 h,> 100 µM
COc1ccc(N(Cc2csc(-c3ccc(Br)cc3)n2)C(=O)CCCCCC(=O)NO)cc1,MTT,72 h,2.21 µM
CN1CCc2c(c3ccccc3n2Cc2ccc(C(=O)NO)cc2)C1,CCK-8,48 h,12 µM
O=c1cc(OCc2cc(-c3ccccn3)no2)c2ccccc2o1,MTS,72 h,> 100 µM
COc1ccc(N(Cc2csc(-c3ccccc3)n2)C(=O)CCCCCC(=O)NO)cc1,MTT,72 h,1.12 µM
O=C1CSC(=Nc2cc(C(F)(F)F)ccc2-c2nnc(N3C(=O)CSC3=Nc3ccc([N+](=O)[O-])cc3)s2)N1c1ccc([N+](=O)[O-])cc1,MTT,,74.4 µM
O=C1C(=Nc2ccc(Cl)cc2)c2ccccc2N1Cc1ccc([N+](=O)[O-])cc1,MTT,48 h,1.75 µM
CONC(=O)Cc1c(C)n(-c2nc3c(c(NCc4ccccc4)n2)CCCN3)c2ccccc12,ATP luminescence,72 h,4.2 µM
O=C(CSc1nc2ccccc2s1)N/N=C/c1ccc(OCC(=O)Nc2cccc([N+](=O)[O-])c2)cc1,MTS,72 h,13.3 µM
